# Assay results: ChEMBL document CHEMBL1125232, “Synthesis and biological activity of bay-region metabolites of a cyclopenta-fused polycyclic aromatic hydrocarbon: benz[j]aceanthrylene” (1991)
# Columns and labels:
# Assay type in all cases: functional, Salmonella enterica subsp. enterica serovar Typhimurium
# Salmonella typhimurium [1] = experiment: (§1) Mutagenicity determined by Ames assay in Salmonella Typhimurium strain TA98, with metabolic activation by Aroclor 1254 induced rat liver S9 at a dose of 0.5 ug/plate
# In short: (§2)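 Ames plate incorporation assay, modified per Claxton, in TA98. Compounds dissolved in DMSO. Each plate received 0.8 mg S9 protein from livers of Aroclor 1254-treated male rats, plus NADPH-generating cofactors. Each dose was run in duplicate on two or three separate occasions. Values are mean His+ revertants/plate.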
# Salmonella typhimurium [2] = experiment: (§3) Mutagenicity determined by Ames assay in Salmonella Typhimurium strain TA98, with metabolic activation by Aroclor 1254 induced rat liver S9 at a dose of 1.0 ug/plate; in short: as §2
# Salmonella typhimurium [3] = experiment: (§4) Mutagenicity determined by Ames assay in Salmonella Typhimurium strain TA98, with metabolic activation by Aroclor 1254 induced rat liver S9 at a dose of 10 ug/plate; in short: as §2
# Salmonella typhimurium [4] = experiment: (§5) Mutagenicity determined by Ames assay in Salmonella Typhimurium strain TA98, with metabolic activation by Aroclor 1254 induced rat liver S9 at a dose of 20 ug/plate; in short: as §2
# Salmonella typhimurium [5] = experiment: (§6) Mutagenicity determined by Ames assay in Salmonella Typhimurium strain TA98, with metabolic activation by Aroclor 1254 induced rat liver S9 at a dose of 5 ug/plate; in short: as §2
# Salmonella typhimurium [6] = experiment: Mutagenicity determined by Ames assay in Salmonella Typhimurium strain TA98, without metabolic activation by Aroclor 1254 induced rat liver S9 at a dose of 0.5 ug/plate; parameters: unit: revertants/plate
# In short: (§7)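 Ames plate incorporation assay in TA98, modified per Claxton, with no S9 or cofactors added. Test compounds were given from DMSO solution. Each dose level was plated in duplicate on two or three separate occasions. Read-out is mean His+ revertants/plate.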
# Salmonella typhimurium [7] = experiment: (§8) Mutagenicity determined by Ames assay in Salmonella Typhimurium strain TA98, without metabolic activation by Aroclor 1254 induced rat liver S9 at a dose of 1.0 ug/plate; in short: as §7
# Salmonella typhimurium [8] = experiment: (§9) Mutagenicity determined by Ames assay in Salmonella Typhimurium strain TA98, without metabolic activation by Aroclor 1254 induced rat liver S9 at a dose of 10 ug/plate; in short: as §7
# Salmonella typhimurium [9] = experiment: (§10) Mutagenicity determined by Ames assay in Salmonella Typhimurium strain TA98, without metabolic activation by Aroclor 1254 induced rat liver S9 at a dose of 20 ug/plate; in short: as §7
# Salmonella typhimurium [10] = experiment: (§11) Mutagenicity determined by Ames assay in Salmonella Typhimurium strain TA98, without metabolic activation by Aroclor 1254 induced rat liver S9 at a dose of 5 ug/plate; in short: as §7
# Salmonella typhimurium [11] = experiment: (§12) Specific mutagenicity in the absence of protein S9, was expressed as His+ revertants/nmol, calculated by least-square linear regression.
# In short: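 Ames plate incorporation assay in TA98 without S9; compounds in DMSO; doses in duplicate on two or three occasions. His+ revertants/nmol from least-squares linear regression of the linear part of the dose-response curve, up to 10 µg/plate for most compounds and to 5 or 20 µg/plate for others.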
# Salmonella typhimurium [12] = experiment: (§13) Specific mutagenicity in the presence of protein S9, was expressed as His+ revertants/nmol, calculated by least-square linear regression.
# In short: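 Ames plate incorporation assay in TA98 with 0.8 mg Aroclor 1254-induced male rat liver S9 protein per plate plus NADPH-generating cofactors; compounds in DMSO; doses in duplicate on two or three occasions. His+ revertants/nmol from least-squares linear regression of the dose-response curve's linear part, up to 10 µg/plate.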
# Salmonella typhimurium [13] = experiment: as §3; remark: listed apart in the source
# In short: (§14)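 Ames plate incorporation test following Claxton's modification, with compounds dissolved in DMSO. Each plate received 0.8 mg S9 protein from livers of Aroclor 1254-treated male rats plus NADPH-generating cofactors. Each dose was plated in duplicate on two or three separate occasions, and the value is the mean His⁺ revertants/plate. The positive control was 2-anthramine at 0.5 μg/plate, with DMSO as the solvent control.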
# Salmonella typhimurium [14] = experiment: as §5; in short: as §14; remark: listed apart in the source
# Salmonella typhimurium [15] = experiment: as §6; in short: as §14; remark: listed apart in the source
# Salmonella typhimurium [16] = experiment: as §8; remark: listed apart in the source
# In short: (§15)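 Ames plate incorporation test following Claxton's modification, run without S9, with compounds dissolved in DMSO. Each dose was plated in duplicate on two or three separate occasions, and the value is the mean His⁺ revertants/plate. The positive control was 2-nitrofluorene at 3 μg/plate, with DMSO as the solvent control.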
# Salmonella typhimurium [17] = experiment: as §9; in short: as §15; remark: listed apart in the source
# Salmonella typhimurium [18] = experiment: as §12; remark: listed apart in the source
# In short: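 Calculated as His⁺ revertants/nmol by least-squares linear regression over the linear portion of the no-S9 plate-incorporation dose–response (DMSO solutions, duplicate plates, two or three occasions). The fit ran to 10 μg/plate for most compounds, but for two compounds it ran to 5 or 20 μg/plate.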
# Salmonella typhimurium [19] = experiment: as §13; remark: listed apart in the source
# In short: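 Calculated as His⁺ revertants/nmol by least-squares linear regression over the linear portion of the dose–response to 10 μg/plate. Plates received 0.8 mg Aroclor 1254-induced male rat liver S9 protein with NADPH-generating cofactors. Compounds were dissolved in DMSO and plated in duplicate on two or three occasions.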
# Salmonella typhimurium [20] = experiment: as §1; in short: as §14; remark: listed apart in the source
# Salmonella typhimurium [21] = experiment: as §10; in short: as §15; remark: listed apart in the source
# Salmonella typhimurium [22] = experiment: as §11; in short: as §15; remark: listed apart in the source
# Salmonella typhimurium [23] = experiment: as §4; in short: as §14; remark: listed apart in the source
SMILES,Mutagenicity (Salmonella typhimurium [1]),Mutagenicity (Salmonella typhimurium [2]),Mutagenicity (Salmonella typhimurium [3]),Mutagenicity (Salmonella typhimurium [4]),Mutagenicity (Salmonella typhimurium [5]),Mutagenicity (Salmonella typhimurium [6]),Mutagenicity (Salmonella typhimurium [7]),Mutagenicity (Salmonella typhimurium [8]),Mutagenicity (Salmonella typhimurium [9]),Mutagenicity (Salmonella typhimurium [10]),Activity (Salmonella typhimurium [11]),Activity (Salmonella typhimurium [12]),Mutagenicity (Salmonella typhimurium [13]),Mutagenicity (Salmonella typhimurium [14]),Mutagenicity (Salmonella typhimurium [15]),Mutagenicity (Salmonella typhimurium [16]),Mutagenicity (Salmonella typhimurium [17]),Activity (Salmonella typhimurium [18]),Activity (Salmonella typhimurium [19]),Mutagenicity (Salmonella typhimurium [20]),further results
C1=CC2OC2c2ccc3c4c5c(cccc5cc3c21)C=C4 (stereo not drawn),58,71,272,350,176,28,26,39,46,34,0.2,5.6,,,,,,,,,
O[C@H]1C=Cc2c(ccc3c4c5c(cccc5cc23)C=C4)[C@@H]1O,,,,,,36,,,,,,,100,543,335,40,45,0.7,9.4,67,Mutagenicity (Salmonella typhimurium [21]): 75; Mutagenicity (Salmonella typhimurium [22]): 43; Mutagenicity (Salmonella typhimurium [23]): 469
O[C@H]1c2ccc3c4c5c(cccc5cc3c2[C@@H]2OC2[C@@H]1O)C=C4 (stereo partly drawn),,,,,,37,,,,,,,86,148,283,53,172,10,12.9,51,Mutagenicity (Salmonella typhimurium [21]): 93; Mutagenicity (Salmonella typhimurium [22]): 186; Mutagenicity (Salmonella typhimurium [23]): 287
C1=Cc2c3ccc4ccccc4c3cc3cccc1c23 [BENZO[J]ACEANTHRYLENE],76,103,694,915,429,35,39,32,38,38,0.1,12.9,,,,,,,,,
